Here are results for 17 compounds from ChEMBL document CHEMBL4312000, “Discovery of coumarin-derived imino sulfonates as a novel class of potential cardioprotective agents” (Eur J Med Chem, 2019).

Active and inactive are the calls of the source. The rule behind the calls is not given here.

Data set [1] has as its system H9c2. The experiment in a line: Cardioprotective activity against rat H9c2 cells assessed as reduction in H2O2-induced cell death at 20 uM incubated for 24 hrs followed by H2O2 stimulation and measured after 2 hrs by MTT assay. It counts as functional, cell-based. In outline:
(§1)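 Serum-starved H9c2 cells in DMEM/F12 with 10% FBS were seeded at 5×10^3 cells/well and attached overnight. They were pretreated 24 h with compound at 2.5, 5, 10 or 20 µM, then exposed to 250 µM H2O2 for 2 h. MTT (4 mg/mL) ran 4 h at 37 °C, formazan was dissolved in DMSO, and OD was read at 490 nm. Viability is % of untreated control, from three independent experiments, mean ± SD.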
On the technique in general: Tetrazolium assays rely on reduction of a dye to a coloured formazan, in cell work by metabolically active cells.

Data set [2] concerns H9c2. The experiment in a line: Cardioprotective activity against rat H9c2 cells assessed as reduction in H2O2-induced cell death at 10 uM incubated for 24 hrs followed by H2O2 stimulation and measured after 2 hrs by MTT assay. It counts as functional, cell-based. The method in brief:
as §1

For data set [3], the target named is T1, Nuclear factor erythroid 2-related factor 2 (Rattus norvegicus) (UniProt O54968).
T1 sequence (whole entry): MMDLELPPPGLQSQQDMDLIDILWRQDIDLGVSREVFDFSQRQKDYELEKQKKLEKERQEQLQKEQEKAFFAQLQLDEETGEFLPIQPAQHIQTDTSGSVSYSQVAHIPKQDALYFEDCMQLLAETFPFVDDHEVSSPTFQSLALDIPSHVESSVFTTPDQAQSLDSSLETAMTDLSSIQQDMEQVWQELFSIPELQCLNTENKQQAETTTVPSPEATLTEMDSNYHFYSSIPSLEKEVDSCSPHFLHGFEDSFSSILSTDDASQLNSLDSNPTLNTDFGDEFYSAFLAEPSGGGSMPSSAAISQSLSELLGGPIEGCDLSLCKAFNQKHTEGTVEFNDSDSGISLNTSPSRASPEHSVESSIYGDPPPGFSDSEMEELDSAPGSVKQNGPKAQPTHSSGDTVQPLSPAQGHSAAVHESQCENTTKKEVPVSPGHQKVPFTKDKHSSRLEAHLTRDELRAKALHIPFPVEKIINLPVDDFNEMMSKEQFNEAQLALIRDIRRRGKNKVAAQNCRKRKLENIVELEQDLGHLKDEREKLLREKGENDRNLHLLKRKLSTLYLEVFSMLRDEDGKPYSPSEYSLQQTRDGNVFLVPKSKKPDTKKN
Description: Activation of Nrf2 in rat H9c2 cells assessed as upregulation of NQO1 at 10 uM incubated for 24 hrs followed by H2O2 stimulation and measured after 2 hrs by Western blot analysis. It counts as cell-based.

The target in data set [4] is T1, Nuclear factor erythroid 2-related factor 2 (Rattus norvegicus). Description: Activation of Nrf2 in rat H9c2 cells assessed as upregulation of HO1 at 10 uM incubated for 24 hrs followed by H2O2 stimulation and measured after 2 hrs by Western blot analysis. It counts as cell-based.
The test system of data set [5] is H9c2. Description: Cardioprotective activity against rat H9c2 cells assessed as reduction in H2O2-induced cell death at 2.5 uM incubated for 24 hrs followed by H2O2 stimulation and measured after 2 hrs by MTT assay. It counts as functional, cell-based. The method in brief: as §1
The target in data set [6] is T1, Nuclear factor erythroid 2-related factor 2 (Rattus norvegicus). The experiment in a line: Activation of Nrf2 in rat H9c2 cells assessed as upregulation of HO1 incubated for 24 hrs followed by H2O2 stimulation and measured after 2 hrs by Western blot analysis. It counts as cell-based. For orientation: Immunoblotting shows a protein as a band on a membrane.
The target is the same in data set [7]. The experiment in a line: Activation of Nrf2 in rat H9c2 cells assessed as induction of Nrf2 nuclear translocation at 10 uM incubated for 24 hrs followed by H2O2 stimulation and measured after 2 hrs by Western blot analysis. It counts as cell-based.
Data set [8] has the same target. The experiment in a line: Activation of Nrf2 in rat H9c2 cells assessed as upregulation of NQO1 incubated for 24 hrs followed by H2O2 stimulation and measured after 2 hrs by Western blot analysis. It counts as cell-based.
The test system of data set [9] is H9c2. The experiment in a line: Cardioprotective activity against rat H9c2 cells assessed as reduction in H2O2-induced cell death at 5 uM incubated for 24 hrs followed by H2O2 stimulation and measured after 2 hrs by MTT assay. It counts as functional, cell-based. In outline: as §1
The subject of data set [10] is H9c2. Description: Cardioprotective activity against rat H9c2 cells assessed as reduction in H2O2-induced LDH release at 10 uM incubated for 24 hrs followed by H2O2 stimulation and measured after 2 hrs by LDH release assay. It counts as functional, cell-based. The method in brief: (§2)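 Cells were cultured in DMEM/F12 with 10% FBS and serum-starved, then pre-incubated 24 h with compound at 10 or 20 µM before 2 h with 250 µM H2O2. LDH release rate was measured with a cytotoxicity detection kit by absorbance at 490 nm. Three independent experiments, mean ± SD, one-way ANOVA with Tukey test.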

In data set [11] the target is T1, Nuclear factor erythroid 2-related factor 2 (Rattus norvegicus). The experiment in a line: Activation of Nrf2 in rat H9c2 cells assessed as induction of Nrf2 nuclear translocation incubated for 24 hrs followed by H2O2 stimulation and measured after 2 hrs by Western blot analysis. It counts as cell-based.
The subject of data set [12] is H9c2. The experiment in a line: Cardioprotective activity against rat H9c2 cells assessed as reduction in H2O2-induced LDH release at 20 uM incubated for 24 hrs followed by H2O2 stimulation and measured after 2 hrs by LDH release assay. It counts as functional, cell-based. The method in brief:
as §2
(In general: LDH leaks from cells whose membrane has failed.)

In data set [13] the test system is H9c2. Description: Inhibition of H2O2-induced ROS accumulation in rat H9c2 cells at 10 uM incubated for 24 hrs followed by H2O2 stimulation and measured after 2 hrs by DHE staining based fluorescence microscopy. It counts as functional, cell-based. The method in brief:
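H9c2 cells at 2.5×10^5 cells/well attached overnight, were preincubated 24 h with 10 µM, then given H2O2 (250 µM) for 2 h. Dihydroethidium (5 µM) was loaded for 30 min at 37 °C. Ethidium fluorescence (ex 488/em […] nm) was imaged by fluorescence microscopy at 200×.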

For data set [14], the system named is H9c2. Description: Increase in H2O2-induced Nrf2 expression in rat H9c2 cells at 20 uM incubated for 24 hrs followed by H2O2 stimulation and measured after 2 hrs by Western blot analysis. It counts as functional, cell-based. The method in brief:
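Pretreatment was 20 µM for 24 h, then 250 µM H2O2 for 2 h. Cytoplasmic and nuclear fractions were extracted for Western blot: 5% milk/TBS-0.1% Tween blocking 2 h, primary antibodies overnight at 4 °C, HRP anti-rabbit secondary (1:5000) 2 h. Signals were normalised to Lamin B1 (nuclear) or GAPDH (cytoplasmic), n=3, mean ± SD.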

The subject of data set [15] is H9c2. The experiment in a line: Cytotoxicity against rat H9c2 cells assessed as reduction in cell viability at 0.1 to 100 uM incubated for 24 hrs by MTT assay. It counts as cell-based. The settings on record: h9c2, 24 h. In outline:
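H9c2 cells were seeded at 5×10^3 cells/well, attached overnight and given compound at 0.1, 1, 10 or 100 µM for 24 h, with 0.01% DMSO medium as control. Compounds were DMSO stocks diluted in medium. MTT (4 mg/mL, 4 h, 37 °C) was read at OD 490 nm after DMSO solubilisation. Viability is % of control, from three experiments.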

As to `Cc1ccc2c(c1)OS(=O)(=O)N=C2`, the outcome in the data set with H9c2 [1] was Active.
Still for that read-out and setting: next, `COc1ccc2c(c1)C=NS(=O)(=O)O2`: “Active”.
On the same count and under the same terms, the result for `COc1cccc2c1OS(=O)(=O)N=C2` reads “Active”.
Consider `O=S1(=O)N=Cc2ccc(Cl)cc2O1`, for which the result (with H9c2 [1]; with H9c2 [2]; in data set [3]; in data set [4]; in [7]; in the data set with H9c2 [9]) was Active. Further, the outcome in the data set on H9c2 [10], with H9c2 [12] and in the data set on H9c2 [14] was Active. Moreover, the result in the data set on H9c2 [5] was inactive. For the same compound, the Activity result in data set [6] was “Dose-dependent effect”; in data set [8], “Dose-dependent effect”; in data set [11], “Dose-dependent effect”; in the data set with H9c2 [15], “Non-Toxic”. The inhibition result in the data set on H9c2 [13] was “Active”.
Regarding `CC(C)(C)c1cccc2c1OS(=O)(=O)N=C2`, the result in the data set on H9c2 [1] was inactive.
Consider `O=c1cc(-c2ccc(O)c(O)c2)oc2cc(O)cc(O)c12`, for which the result (with H9c2 [1]; in the data set with H9c2 [2]; in data set [3]; in [4]; in data set [7]) was Active. Also, the result with H9c2 [5] was inactive.
Regarding `O=S1(=O)N=Cc2ccc(F)cc2O1`, the result in the data set with H9c2 [1], in the data set with H9c2 [2] and in the data set on H9c2 [12] was Active. Also, the result in the data set on H9c2 [5] and in the data set on H9c2 [10] was inactive. Besides, in the data set with H9c2 [15], the Activity entry was “Non-Toxic”.
For `O=S1(=O)N=Cc2c(ccc3ccccc23)O1`, in the data set on H9c2 [1], the outcome was Active.
Still for that read-out and setting: next, `O=S1(=O)N=Cc2cccc(Cl)c2O1`: “Active”; `O=S1(=O)N=Cc2cccc(F)c2O1`: “Active”; `O=S1(=O)N=Cc2cc(Cl)ccc2O1`: “Active”.
Turning to `CCN(CC)c1ccc2c(c1)OS(=O)(=O)N=C2`, the result in the data set with H9c2 [1] was Active.
Still for that read-out and setting: the result for `O=S1(=O)N=Cc2c(F)cccc2O1` reads “Active”; that for `Cc1ccc2c(c1)C=NS(=O)(=O)O2`, “Active”.
Still for that read-out and setting: next, `COc1ccc2c(c1)OS(=O)(=O)N=C2`: “Active”.
On the same count and under the same terms, next, `O=S1(=O)N=Cc2ccccc2O1`: “Active”.
With `O=S1(=O)N=Cc2cc(Br)ccc2O1`, the outcome in the data set on H9c2 [1], in the data set on H9c2 [2] and with H9c2 [12] was Active. Further, the result in the data set on H9c2 [5] and in the data set on H9c2 [10] was inactive. Also, in the data set on H9c2 [15], the Activity entry was “Non-Toxic”.
